# Test results: ChEMBL document CHEMBL2040809, “Synthesis and biological activity evaluation of cytidine-5'-deoxy-5-fluoro-N-[(alkoxy/aryloxy)] carbonyl-cyclic 2',3'-carbonates” (Eur J Med Chem, 2012)
# System: Salmonella typhimurium
# Experiment: Mutagenic activity in Salmonella typhimurium TA102 at 0.312 to 5 mg/plate measured after incubation of upside down for 48 hrs in presence of liver S9 mixture
# Type: toxicity, organism-based
# Settings: salmonella enterica subsp. enterica serovar typhimurium, s9, 48 h
# Summary of the method: (§1)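 Plate incorporation trial (Trial I) with histidine-dependent auxotrophs. Revertant colonies are counted against the concurrent vehicle control. Each dose and each control, including negative, vehicle and positive reference mutagens, run in triplicate plates.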
row,SMILES,Activity
1,CC(C)CCOC(=O)Nc1nc(=O)n([C@@H]2O[C@H](C)[C@@H](O)[C@H]2O)cc1F,Non-toxic

# System: Salmonella typhimurium
# Experiment: Mutagenic activity in Salmonella typhimurium TA100 at 0.312 to 5 mg/plate measured after incubation of upside down for 48 hrs in absence of liver S9 mixture
# Type: toxicity, organism-based
# Settings: salmonella enterica subsp. enterica serovar typhimurium
# Summary of the method: as §1
row,SMILES,Activity
1,CC(C)CCOC(=O)Nc1nc(=O)n([C@@H]2O[C@H](C)[C@@H](O)[C@H]2O)cc1F,Non-toxic

# System: Salmonella typhimurium
# Experiment: Mutagenic activity in Salmonella typhimurium TA1535 at 0.312 to 5 mg/plate preincubated for 20 mins before addition in absence of liver S9 mixture
# Type: toxicity, organism-based
# Settings: salmonella enterica subsp. enterica serovar typhimurium
# Summary of the method: (§2)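 Pre-incubation trial (Trial II) with histidine-dependent auxotrophs. Test solution is pre-incubated with bacterial suspension and S9 mix (10% v/v) or substitution buffer before plating on selective agar. Revertant colonies are counted against the concurrent vehicle control. Triplicate plates per dose and per control (negative, vehicle, positive reference mutagens).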
row,SMILES,Activity
1,CC(C)CCOC(=O)Nc1nc(=O)n([C@@H]2O[C@H](C)[C@@H](O)[C@H]2O)cc1F,Non-toxic

# System: MCF7
# Experiment: Cytotoxicity against human MCF7 cells after 3 days MTT assay
# Type: functional, cell-based
# Settings: MCF7, 72 h
# Summary of the method: (§3)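 Cells held as monolayers in DMEM with 10% supplement. Seeded in 96-well plates on day 0 at densities set by doubling time: 1 × 10⁴/mL for HeLa and NCI-69, 2 × 10⁴/mL for MCF-7, 3 × 10⁴/mL for PZ-HPV-7. Five dilutions (10⁻⁸–5 × 10⁻⁶ mol/l), freshly prepared, added for 72 h. Growth read by MTT (succinate dehydrogenase activity); IC50 derived.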
row,SMILES,IC50
1,CC(C)CCOC(=O)Nc1nc(=O)n([C@@H]2O[C@H](C)[C@@H](O)[C@H]2O)cc1F,120 µg/mL

# System: Salmonella typhimurium
# Experiment: Mutagenic activity in Salmonella typhimurium TA1537 at 0.312 to 5 mg/plate measured after incubation of upside down for 48 hrs in absence of liver S9 mixture
# Type: toxicity, organism-based
# Settings: salmonella enterica subsp. enterica serovar typhimurium
# Summary of the method: as §1
row,SMILES,Activity
1,CC(C)CCOC(=O)Nc1nc(=O)n([C@@H]2O[C@H](C)[C@@H](O)[C@H]2O)cc1F,Non-toxic

# System: Salmonella typhimurium
# Experiment: Mutagenic activity in Salmonella typhimurium TA98 at 0.312 to 5 mg/plate preincubated for 20 mins before addition in absence of liver S9 mixture
# Type: toxicity, organism-based
# Settings: salmonella enterica subsp. enterica serovar typhimurium
# Summary of the method: as §2
row,SMILES,Activity
1,CC(C)CCOC(=O)Nc1nc(=O)n([C@@H]2O[C@H](C)[C@@H](O)[C@H]2O)cc1F,Non-toxic

# System: Salmonella typhimurium
# Experiment: Mutagenic activity in Salmonella typhimurium TA102 at 0.312 to 5 mg/plate measured after incubation of upside down for 48 hrs in absence of liver S9 mixture
# Type: toxicity, organism-based
# Settings: salmonella enterica subsp. enterica serovar typhimurium
# Summary of the method: as §1
row,SMILES,Activity
1,CC(C)CCOC(=O)Nc1nc(=O)n([C@@H]2O[C@H](C)[C@@H](O)[C@H]2O)cc1F,Non-toxic

# System: Salmonella typhimurium
# Experiment: Mutagenic activity in Salmonella typhimurium TA100 at 0.312 to 5 mg/plate preincubated for 20 mins before addition in absence of liver S9 mixture
# Type: toxicity, organism-based
# Settings: salmonella enterica subsp. enterica serovar typhimurium
# Summary of the method: as §2
row,SMILES,Activity
1,CC(C)CCOC(=O)Nc1nc(=O)n([C@@H]2O[C@H](C)[C@@H](O)[C@H]2O)cc1F,Non-toxic

# System: Salmonella typhimurium
# Experiment: Mutagenic activity in Salmonella typhimurium TA1537 at 0.312 to 5 mg/plate measured after incubation of upside down for 48 hrs in presence of liver S9 mixture
# Type: toxicity, organism-based
# Settings: salmonella enterica subsp. enterica serovar typhimurium, s9, 48 h
# Summary of the method: as §1
row,SMILES,Activity
1,CC(C)CCOC(=O)Nc1nc(=O)n([C@@H]2O[C@H](C)[C@@H](O)[C@H]2O)cc1F,Non-toxic

# System: Salmonella typhimurium
# Experiment: Mutagenic activity in Salmonella typhimurium TA1535 at 0.312 to 5 mg/plate preincubated for 20 mins before addition in presence of liver S9 mixture
# Type: toxicity, organism-based
# Settings: salmonella enterica subsp. enterica serovar typhimurium
# Summary of the method: as §2
row,SMILES,Activity
1,CC(C)CCOC(=O)Nc1nc(=O)n([C@@H]2O[C@H](C)[C@@H](O)[C@H]2O)cc1F,Non-toxic

# System: Salmonella typhimurium
# Experiment: Mutagenic activity in Salmonella typhimurium TA1537 at 0.312 to 5 mg/plate preincubated for 20 mins before addition in presence of liver S9 mixture
# Type: toxicity, organism-based
# Settings: salmonella enterica subsp. enterica serovar typhimurium
# Summary of the method: as §2
row,SMILES,Activity
1,CC(C)CCOC(=O)Nc1nc(=O)n([C@@H]2O[C@H](C)[C@@H](O)[C@H]2O)cc1F,Non-toxic

# System: Salmonella typhimurium
# Experiment: Mutagenic activity in Salmonella typhimurium TA98 at 0.312 to 5 mg/plate measured after incubation of upside down for 48 hrs in absence of liver S9 mixture
# Type: toxicity, organism-based
# Settings: salmonella enterica subsp. enterica serovar typhimurium
# Summary of the method: as §1
row,SMILES,Activity
1,CC(C)CCOC(=O)Nc1nc(=O)n([C@@H]2O[C@H](C)[C@@H](O)[C@H]2O)cc1F,Non-toxic

# System: not listed separately
# Experiment: Cytotoxicity against human PZ-HPV-7 cells after 3 days MTT assay
# Type: functional, cell-based
# Settings: 72 h
# Summary of the method: as §3
row,SMILES,IC50
1,CC(C)CCOC(=O)Nc1nc(=O)n([C@@H]2O[C@H](C)[C@@H](O)[C@H]2O)cc1F,250 µg/mL

# System: Salmonella typhimurium
# Experiment: Mutagenic activity in Salmonella typhimurium TA1537 at 0.312 to 5 mg/plate preincubated for 20 mins before addition in absence of liver S9 mixture
# Type: toxicity, organism-based
# Settings: salmonella enterica subsp. enterica serovar typhimurium
# Summary of the method: as §2
row,SMILES,Activity
1,CC(C)CCOC(=O)Nc1nc(=O)n([C@@H]2O[C@H](C)[C@@H](O)[C@H]2O)cc1F,Non-toxic

# System: Salmonella typhimurium
# Experiment: Mutagenic activity in Salmonella typhimurium TA102 at 0.312 to 5 mg/plate preincubated for 20 mins before addition in presence of liver S9 mixture
# Type: toxicity, organism-based
# Settings: salmonella enterica subsp. enterica serovar typhimurium
# Summary of the method: as §2
row,SMILES,Activity
1,CC(C)CCOC(=O)Nc1nc(=O)n([C@@H]2O[C@H](C)[C@@H](O)[C@H]2O)cc1F,Non-toxic

# System: Salmonella typhimurium
# Experiment: Mutagenic activity in Salmonella typhimurium TA102 at 0.312 to 5 mg/plate preincubated for 20 mins before addition in absence of liver S9 mixture
# Type: toxicity, organism-based
# Settings: salmonella enterica subsp. enterica serovar typhimurium
# Summary of the method: as §2
row,SMILES,Activity
1,CC(C)CCOC(=O)Nc1nc(=O)n([C@@H]2O[C@H](C)[C@@H](O)[C@H]2O)cc1F,Non-toxic

# System: HeLa
# Experiment: Cytotoxicity against human HeLa cells after 3 days MTT assay
# Type: functional, cell-based
# Settings: 72 h
# Summary of the method: as §3
row,SMILES,IC50
1,CC(C)CCOC(=O)Nc1nc(=O)n([C@@H]2O[C@H](C)[C@@H](O)[C@H]2O)cc1F,0.09 µg/mL

# System: Salmonella typhimurium
# Experiment: Mutagenic activity in Salmonella typhimurium TA1535 at 0.312 to 5 mg/plate measured after incubation of upside down for 48 hrs in presence of liver S9 mixture
# Type: toxicity, organism-based
# Settings: salmonella enterica subsp. enterica serovar typhimurium, s9, 48 h
# Summary of the method: as §1
row,SMILES,Activity
1,CC(C)CCOC(=O)Nc1nc(=O)n([C@@H]2O[C@H](C)[C@@H](O)[C@H]2O)cc1F,Non-toxic

# System: Salmonella typhimurium
# Experiment: Mutagenic activity in Salmonella typhimurium TA98 at 0.312 to 5 mg/plate measured after incubation of upside down for 48 hrs in presence of liver S9 mixture
# Type: toxicity, organism-based
# Settings: salmonella enterica subsp. enterica serovar typhimurium, s9, 48 h
# Summary of the method: as §1
row,SMILES,Activity
1,CC(C)CCOC(=O)Nc1nc(=O)n([C@@H]2O[C@H](C)[C@@H](O)[C@H]2O)cc1F,Non-toxic

# System: Salmonella typhimurium
# Experiment: Mutagenic activity in Salmonella typhimurium TA98 at 0.312 to 5 mg/plate preincubated for 20 mins before addition in presence of liver S9 mixture
# Type: toxicity, organism-based
# Settings: salmonella enterica subsp. enterica serovar typhimurium
# Summary of the method: as §2
row,SMILES,Activity
1,CC(C)CCOC(=O)Nc1nc(=O)n([C@@H]2O[C@H](C)[C@@H](O)[C@H]2O)cc1F,Non-toxic

# System: Salmonella typhimurium
# Experiment: Mutagenic activity in Salmonella typhimurium TA100 at 0.312 to 5 mg/plate preincubated for 20 mins before addition in presence of liver S9 mixture
# Type: toxicity, organism-based
# Settings: salmonella enterica subsp. enterica serovar typhimurium
# Summary of the method: as §2
row,SMILES,Activity
1,CC(C)CCOC(=O)Nc1nc(=O)n([C@@H]2O[C@H](C)[C@@H](O)[C@H]2O)cc1F,Non-toxic

# System: Salmonella typhimurium
# Experiment: Mutagenic activity in Salmonella typhimurium TA100 at 0.312 to 5 mg/plate measured after incubation of upside down for 48 hrs in presence of liver S9 mixture
# Type: toxicity, organism-based
# Settings: salmonella enterica subsp. enterica serovar typhimurium, s9, 48 h
# Summary of the method: as §1
row,SMILES,Activity
1,CC(C)CCOC(=O)Nc1nc(=O)n([C@@H]2O[C@H](C)[C@@H](O)[C@H]2O)cc1F,Non-toxic

# System: NCI-H69
# Experiment: Cytotoxicity against human NCI-H69 cells after 3 days MTT assay
# Type: functional, cell-based
# Settings: NCI-H69, 72 h
# Summary of the method: as §3
row,SMILES,IC50
1,CC(C)CCOC(=O)Nc1nc(=O)n([C@@H]2O[C@H](C)[C@@H](O)[C@H]2O)cc1F,370 µg/mL

# System: Salmonella typhimurium
# Experiment: Mutagenic activity in Salmonella typhimurium TA1535 at 0.312 to 5 mg/plate measured after incubation of upside down for 48 hrs in absence of liver S9 mixture
# Type: toxicity, organism-based
# Settings: salmonella enterica subsp. enterica serovar typhimurium
# Summary of the method: as §1
row,SMILES,Activity
1,CC(C)CCOC(=O)Nc1nc(=O)n([C@@H]2O[C@H](C)[C@@H](O)[C@H]2O)cc1F,Non-toxic
